Calls of active or inactive are those of the source. The calls are words filed in the database; no cut-off is given here. Non-standard residues stand in square brackets, D forms with d. Residues, ends and D or L forms follow the SMILES beside them. *: point of attachment. Pro(trans-4-F) = O=C(O)[C@@H]1C[C@@H](F)CN1; Pro(cis-4-F) = O=C(O)[C@@H]1C[C@H](F)CN1; Pro(4R-NH2) = N[C@H]1CN[C@H](C(=O)O)C1; 3Pal = N[C@@H](Cc1cccnc1)C(=O)O; β3hF = N[C@H](CC(=O)O)Cc1ccccc1; PhAc = O=C(Cc1ccccc1)*; azaGly = NNC(=O)O
Tests used:
[1] = molecular target: Prostaglandin F2-alpha receptor (Mus musculus) (UniProt P43117); assay: Allosteric modulator activity at prostaglandin F2alpha receptor in CD-1 mouse myometrial strips assessed as inhibition of PGF2alpha- induced contraction at 1 uM pre-incubated for 20 mins followed by PGF2alpha challenge
Method in brief: (§1)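 Myometrial strips; baseline taken as mean tension of spontaneous contractions at start. Pretreated 20 min with modulator, then PGF2α challenge. Tension rise computed as […], X = PGF2α-induced change in mean tension (g), Y = initial reference response (g). % inhibition = (A-B)/A, A without and B with pretreatment. 5 experiments per group; means ± SEM.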

[2] = molecular target: Prostaglandin F2-alpha receptor (Mus musculus) (UniProt P43117); assay: Allosteric modulator activity at prostaglandin F2alpha receptor in CD-1 mouse myometrial strips assessed as inhibition of PGF2alpha- induced contraction at 10 uM pre-incubated for 20 mins followed by PGF2alpha challenge; method in brief: as §1
Mus musculus [3] = species: Mus musculus; assay: Inhibition of spontaneous myometrial contraction in CD-1 mouse assessed as decrease in mean tension at 10 uM; type: functional, tissue-based; conditions: Myometrium
Mus musculus [4] = assay: (§2) Suppression of LPS-induced premature delivery in Timed-pregnant CD-1 mouse assessed as inhibition of LPS-induced myometrial contraction by measuring time of delay in labor at 20 mg administered subcutaneously followed by 0.1 mg, ip bolus injection on day 16 prior to LPS challenge (reference value: 12 hrs); type: functional
Method in brief: (§3)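 Pregnant mice given LPS (E. coli endotoxin) intraperitoneally on gestational day 16. Test agent 20 mg/kg/day, started on day 16, before LPS; controls received saline. Delivery scored as percentage of animals delivered at 12, 15–24, 24–48 and 72 h after LPS. Average delivery time after LPS also recorded. 5–6 animals per treated group; n=10 for saline controls.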

Mus musculus [5] = assay: as §2, with “percentage” for “time”, “animals delivering” for “delay in labor”, “and measured on day 17” for “(reference value: 12 hrs)”; type: functional; design: scale not given: the % may be the effect or the level left; method in brief: as §3
Mus musculus [6] = assay: Suppression of LPS-induced premature delivery in Timed-pregnant CD-1 mouse assessed as inhibition of LPS-induced myometrial contraction at 20 mg administered subcutaneously followed by 0.1 mg, ip bolus injection on day 16 prior to LPS challenge and measured up to day 19; type: functional, organism-based; method in brief: as §3
Mus musculus [7] = assay: Suppression of PGF2alpha-induced premature delivery in Timed-pregnant CD-1 mouse assessed as inhibition of PGFalpha-induced myometrial contraction by measuring time of delay in labor at 10 mg administered subcutaneously followed by 0.1 mg, ip bolus injection on day 16 prior to PGF2alpha challenge (reference value: 2 hrs); type: functional
[8] = Solubility of the compound; type: physicochemical

Chain of Prostaglandin F2-alpha receptor (Mus musculus) (P43117 whole entry): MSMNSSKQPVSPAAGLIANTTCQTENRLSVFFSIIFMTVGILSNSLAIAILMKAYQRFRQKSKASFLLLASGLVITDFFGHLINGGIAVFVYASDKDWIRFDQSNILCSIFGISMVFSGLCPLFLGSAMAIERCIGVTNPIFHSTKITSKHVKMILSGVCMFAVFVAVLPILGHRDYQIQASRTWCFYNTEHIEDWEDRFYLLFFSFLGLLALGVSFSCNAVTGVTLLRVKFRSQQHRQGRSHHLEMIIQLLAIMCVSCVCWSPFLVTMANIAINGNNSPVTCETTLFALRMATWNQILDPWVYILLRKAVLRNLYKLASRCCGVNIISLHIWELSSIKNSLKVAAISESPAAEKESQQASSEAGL

inhibition [1]	inhibition [2]	Structure (SMILES)	other results
Active	Active	O=C(O)C[C@H](Cc1ccccc1)NC(=O)[C@H](Cc1cccnc1)NC(=O)[C@@H]1CCC2=C(c3ccccc3)C[C@H](NC(=O)Cc3ccccc3)C(=O)N21	–
inactive	inactive	O=C(O)C[C@H](Cc1ccccc1)NC(=O)[C@H](Cc1cccnc1)NC(=O)[C@@H]1CCC2=C(c3ccc(OC(F)(F)F)cc3)C[C@H](NC(=O)Cc3ccccc3)C(=O)N21	inhibition (Mus musculus [3]): Active
inactive	inactive	N#Cc1ccc(C2=C3CC[C@@H](C(=O)N[C@@H](Cc4cccnc4)C(=O)N[C@H](CC(=O)O)Cc4ccccc4)N3C(=O)[C@@H](NC(=O)Cc3ccccc3)C2)cc1	–
inactive	inactive	O=C(O)C[C@H](Cc1ccccc1)NC(=O)[C@H](Cc1cccnc1)NC(=O)[C@@H]1CCCN1C(=O)N(Cc1cn(-c2ccccc2)nn1)NC(=O)Cc1ccccc1	–
inactive	inactive	Cc1ccc(-n2cc(CN(NC(=O)Cc3ccccc3)C(=O)N3CCC[C@H]3C(=O)N[C@@H](Cc3cccnc3)C(=O)N[C@H](CC(=O)O)Cc3ccccc3)nn2)cc1	–
inactive	inactive	O=C(O)C[C@H](Cc1ccccc1)NC(=O)[C@H](Cc1cccnc1)NC(=O)[C@@H]1C[C@@H](F)CN1C(=O)N(Cc1ccccc1)NC(=O)Cc1ccccc1	–
inactive	inactive	O=C(O)C[C@H](Cc1ccccc1)NC(=O)[C@H](Cc1cccnc1)NC(=O)[C@@H]1CCCN1C(=O)N(Cc1ccc([N+](=O)[O-])cc1)NC(=O)Cc1ccccc1	–
inactive	inactive	O=C(O)C[C@H](Cc1ccccc1)NC(=O)[C@H](Cc1cccnc1)NC(=O)[C@@H]1C[C@@H](O)CN1C(=O)N(Cc1ccccc1)NC(=O)Cc1ccccc1	–
inactive	inactive	CN(C)CC#CCN(NC(=O)Cc1ccccc1)C(=O)N1CCC[C@H]1C(=O)N[C@@H](Cc1cccnc1)C(=O)N[C@H](CC(=O)O)Cc1ccccc1	–
Active	Active	C#CCN(NC(=O)Cc1ccccc1)C(=O)N1C[C@H](O)C[C@H]1C(=O)N[C@@H](Cc1cccnc1)C(=O)N[C@H](CC(=O)O)Cc1ccccc1	–
inactive	inactive	C#CCN(NC(=O)Cc1ccccc1)C(=O)N1C[C@@H](O)C[C@H]1C(=O)N[C@@H](Cc1cccnc1)C(=O)N[C@H](CC(=O)O)Cc1ccccc1	–
inactive	inactive	O=C(O)C[C@H](Cc1ccccc1)NC(=O)[C@H](Cc1cccnc1)NC(=O)[C@@H]1C[C@H](F)CN1C(=O)N(Cc1ccccc1)NC(=O)Cc1ccccc1	–
inactive	inactive	O=C(O)C[C@H](Cc1ccccc1)NC(=O)[C@H](Cc1cccnc1)NC(=O)[C@@H]1C[C@@H](O)[C@H]2CC[C@H](NC(=O)Cc3ccccc3)C(=O)N21	–
–	–	O=C(O)C[C@H](Cc1ccccc1)NC(=O)[C@H](Cc1cccnc1)NC(=O)[C@@H]1CCCN1C(=O)NNC(=O)Cc1ccccc1 (PhAc-[azaGly]P[3Pal][β3hF]-OH)	Time (Mus musculus [4]): 24 h; Activity (Mus musculus [5]): <20%; inhibition (Mus musculus [6]): Active
–	–	O=C(O)C[C@H](Cc1ccccc1)NC(=O)[C@H](Cc1cccnc1)NC(=O)[C@@H]1CC[C@@H]2CC[C@H](NC(=O)Cc3ccccc3)C(=O)N21	Time (Mus musculus [7]): ≤ 42 h
inactive	inactive	O=C(O)C[C@H](Cc1ccccc1)NC(=O)[C@H](Cc1cccnc1)NC(=O)[C@@H]1C[C@@H](F)CN1C(=O)NNC(=O)Cc1ccccc1 (PhAc-[azaGly][Pro(trans-4-F)][3Pal][β3hF]-OH)	–
inactive	inactive	O=C(O)C[C@H](Cc1ccccc1)NC(=O)[C@H](Cc1cccnc1)NC(=O)[C@@H]1CCCN1C(=O)N(Cc1cn(-c2ccc([N+](=O)[O-])cc2)nn1)NC(=O)Cc1ccccc1	solubility [8]: Insoluble
inactive	inactive	O=C(O)C[C@H](Cc1ccccc1)NC(=O)[C@H](Cc1cccnc1)NC(=O)[C@@H]1C[C@H](O)[C@@H]2CC[C@H](NC(=O)Cc3ccccc3)C(=O)N12	–
inactive	inactive	O=C(O)C[C@H](Cc1ccccc1)NC(=O)[C@H](Cc1cccnc1)NC(=O)[C@@H]1CCCN1C(=O)N(Cc1c[nH]nn1)NC(=O)Cc1ccccc1	–

inhibition [1]	inhibition [2]	Structure (SMILES)	other results
inactive	inactive	O=C(O)C[C@H](Cc1ccccc1)NC(=O)[C@H](Cc1cccnc1)NC(=O)[C@@H]1C[C@H](O)CN1C(=O)NNC(=O)Cc1ccccc1	–
inactive	–	O=C(O)C[C@H](Cc1ccccc1)NC(=O)[C@H](Cc1cccnc1)NC(=O)[C@@H]1CCC2=CC[C@H](NC(=O)Cc3ccccc3)C(=O)N21	–
–	inactive	O=C(O)C[C@H](Cc1ccccc1)NC(=O)[C@H](Cc1cccnc1)NC(=O)[C@@H]1CC[C@H]2CC[C@H](NC(=O)Cc3ccccc3)C(=O)N21	–
inactive	inactive	Cc1ccc(CN(NC(=O)Cc2ccccc2)C(=O)N2CCC[C@H]2C(=O)N[C@@H](Cc2cccnc2)C(=O)N[C@H](CC(=O)O)Cc2ccccc2)cc1	–
inactive	inactive	COc1ccc(C2=C3CC[C@@H](C(=O)N[C@@H](Cc4cccnc4)C(=O)N[C@H](CC(=O)O)Cc4ccccc4)N3C(=O)[C@@H](NC(=O)Cc3ccccc3)C2)cc1	–
inactive	inactive	O=C(O)C[C@H](Cc1ccccc1)NC(=O)[C@H](Cc1cccnc1)NC(=O)[C@@H]1CCCN1C(=O)N(Cc1c(F)c(F)c(F)c(F)c1F)NC(=O)Cc1ccccc1	solubility [8]: Insoluble
inactive	inactive	O=C(O)C[C@H](Cc1ccccc1)NC(=O)[C@H](Cc1cccnc1)NC(=O)[C@@H]1C[C@@H](O)CN1C(=O)NNC(=O)Cc1ccccc1	–
inactive	inactive	C#CCN(NC(=O)Cc1ccccc1)C(=O)N1C[C@H](F)C[C@H]1C(=O)N[C@@H](Cc1cccnc1)C(=O)N[C@H](CC(=O)O)Cc1ccccc1	–
Active	Active	O=C(O)C[C@H](Cc1ccccc1)NC(=O)[C@H](Cc1cccnc1)NC(=O)[C@@H]1C[C@H](F)CN1C(=O)NNC(=O)Cc1ccccc1 (PhAc-[azaGly][Pro(cis-4-F)][3Pal][β3hF]-OH)	–
inactive	inactive	O=C(O)C[C@H](Cc1ccccc1)NC(=O)[C@H](Cc1cccnc1)NC(=O)[C@@H]1CCCN1C(=O)N(Cc1cn(-c2ccc(I)cc2)nn1)NC(=O)Cc1ccccc1	–
inactive	inactive	C#CCN(NC(=O)Cc1ccccc1)C(=O)N1C[C@@H](F)C[C@H]1C(=O)N[C@@H](Cc1cccnc1)C(=O)N[C@H](CC(=O)O)Cc1ccccc1	–
Active	Active	N[C@@H]1C[C@@H](C(=O)N[C@@H](Cc2cccnc2)C(=O)N[C@H](CC(=O)O)Cc2ccccc2)N(C(=O)NNC(=O)Cc2ccccc2)C1 (PhAc-[azaGly][Pro(4R-NH2)][3Pal][β3hF]-OH)	–
inactive	inactive	O=C(O)C[C@H](Cc1ccccc1)NC(=O)[C@H](Cc1cccnc1)NC(=O)[C@@H]1CCCN1C(=O)N(Cc1cn(-c2ccc(F)cc2)nn1)NC(=O)Cc1ccccc1	–
inactive	inactive	O=C(O)C[C@H](Cc1ccccc1)NC(=O)[C@H](Cc1cccnc1)NC(=O)[C@@H]1C[C@H](O)CN1C(=O)N(Cc1ccccc1)NC(=O)Cc1ccccc1	–
inactive	inactive	O=C(O)C[C@H](Cc1ccccc1)NC(=O)[C@H](Cc1cccnc1)NC(=O)[C@@H]1CCCN1C(=O)N(CC#CCN1CCCCC1)NC(=O)Cc1ccccc1	–
–	Active	O=C(O)C[C@H](Cc1ccccc1)NC(=O)[C@H](Cc1cccnc1)NC(=O)[C@@H]1CCCN1C(=O)N(Cc1ccccc1)NC(=O)Cc1ccccc1	Time (Mus musculus [4]): 24 h; Activity (Mus musculus [5]): <20%; inhibition (Mus musculus [6]): Active
inactive	inactive	[N-]=[N+]=Nc1ccc(CC(=O)N[C@H]2CC[C@H]3CC[C@@H](C(=O)N[C@@H](Cc4cccnc4)C(=O)N[C@H](CC(=O)O)Cc4ccccc4)N3C2=O)cc1	–
Active	Active	N[C@H]1C[C@@H](C(=O)N[C@@H](Cc2cccnc2)C(=O)N[C@H](CC(=O)O)Cc2ccccc2)N(C(=O)N(Cc2ccccc2)NC(=O)Cc2ccccc2)C1	–
inactive	inactive	Nc1ccc(CC(=O)N[C@H]2CC[C@H]3CC[C@@H](C(=O)N[C@@H](Cc4cccnc4)C(=O)N[C@H](CC(=O)O)Cc4ccccc4)N3C2=O)cc1	–

— ChEMBL document CHEMBL4350956, “Paired Utility of Aza-Amino Acyl Proline and Indolizidinone Amino Acid Residues for Peptide Mimicry: Conception of Prostaglandin F2α Receptor Allosteric Modulators That Delay Preterm Birth” (J Med Chem, 2019)
